Data reported in ChEMBL document CHEMBL4229395, “Photoactivated 2,3-distyrylindoles kill multi-drug resistant bacteria” (Bioorg Med Chem Lett, 2018).
pIC50: −log10 of the molar value. Active and inactive are the calls of the source. The rule behind the calls is not given here.

Key:
Staphylococcus aureus [1] = assay: Bactericidal activity against methicillin-resistant Staphylococcus aureus ATCC BAA-44 at 5 uM irradiated with white light for 2 mins and measured after overnight incubation by drip-streak plate method; assay type: functional, organism-based
Procedure, shortened: (§1)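 MRSA ATCC BAA-44 cells incubated with a range of compound concentrations, then irradiated for 2 min with a white-light lamp or kept in the dark. Colonies were counted at the dilution giving 30–300 colonies. Each experiment had 3 replicates and was repeated in 3 independent experiments.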

Staphylococcus aureus [2] = assay: Bactericidal activity against methicillin-resistant Staphylococcus aureus ATCC BAA-44 at 30 nM irradiated with white light for 2 mins and measured after overnight incubation by drip-streak plate method relative to control; assay type: functional; procedure, shortened: as §1
[3] = Dark toxicity against human MCF7 cells assessed as decrease in cell viability by MTT assay; assay type: cell-based
Procedure, shortened: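 MCF-7 breast adenocarcinoma cells were incubated with compound without light. Viability was read by MTT colorimetric assay, and IC50 was derived from the concentration–response.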

[4] = Induction of singlet oxygen generation at 1285 nm at 10 uM; assay type: functional
Enterococcus faecalis [5] = assay: Bactericidal activity against Enterococcus faecalis ATCC 51299 at 1 uM in presence of light; assay type: functional, organism-based
Klebsiella pneumoniae [6] = assay: Bactericidal activity against carbapenem-resistant Klebsiella pneumoniae ATCC BAA-2146 at 2 ug/ml in presence of light; assay type: functional, organism-based
Klebsiella pneumoniae [7] = assay: Bactericidal activity against carbapenem-resistant Klebsiella pneumoniae ATCC BAA-2146 at 5 uM incubated under dark condition in presence of polymyxin E; assay type: ADME, organism-based
Streptococcus mutans [8] = assay: Bactericidal activity against Streptococcus mutans Ward's 85W 2357 at 1 uM incubated under dark condition; assay type: ADME, organism-based
Procedure, shortened: (§2)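 Bacterial suspensions (about 10^8 CFU/mL) were incubated with the compound at a range of concentrations and kept in the dark, the unirradiated control for a 2 min white-light exposure. Samples were diluted 10-fold, drip-streaked on TSA and incubated overnight at 37 °C. Colonies were counted at the dilution giving 30–300 colonies.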

Staphylococcus aureus [9] = assay: Bactericidal activity against methicillin-resistant Staphylococcus aureus ATCC BAA-44 irradiated with white light for 2 mins and measured after overnight incubation by drip-streak plate method; assay type: functional, organism-based; procedure, shortened: as §1
Pseudomonas aeruginosa [10] = assay: Bactericidal activity against Pseudomonas aeruginosa ATCC BAA-2114 at 5 uM incubated under dark condition; assay type: ADME, organism-based
[11] = Induction of singlet oxygen generation at 1210 nm; assay type: functional
Streptococcus pyogenes [12] = assay: Bactericidal activity against Streptococcus pyogenes ATCC 8133 at 1 uM incubated under dark condition; assay type: ADME, organism-based; procedure, shortened: as §2
Acinetobacter baumannii [13] = assay: Bactericidal activity against Acinetobacter baumannii ATCC BAA1797 at 5 uM in presence of light; assay type: functional, organism-based
Escherichia coli [14] = assay: Bactericidal activity against Escherichia coli ATCC 25922 at 5 uM incubated under dark condition; assay type: ADME, organism-based
Escherichia coli [15] = assay: Bactericidal activity against Escherichia coli ATCC 25922 at 2 ug/ml in presence of light; assay type: functional, organism-based
Pseudomonas aeruginosa [16] = assay: Bactericidal activity against Pseudomonas aeruginosa ATCC BAA-2114 at 2 ug/ml in presence of light; assay type: functional, organism-based
Escherichia coli [17] = assay: Bactericidal activity against Escherichia coli ATCC 25922 at 5 uM incubated under dark condition in presence of polymyxin E; assay type: ADME, organism-based
Pseudomonas aeruginosa [18] = assay: Bactericidal activity against Pseudomonas aeruginosa ATCC BAA-2114 at 5 uM in presence of light; assay type: functional, organism-based
Streptococcus pyogenes [19] = assay: Bactericidal activity against Streptococcus pyogenes ATCC 8133 at 1 uM in presence of light; assay type: functional, organism-based
Staphylococcus aureus [20] = assay: Disruption of cell membrane in methicillin-resistant Staphylococcus aureus ATCC BAA-44 at 10 uM in presence of light by propidium iodide staining-based assay; assay type: functional, organism-based
Procedure, shortened: (§3)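 MRSA ATCC BAA-44 cells were treated with compound with or without light, then stained with propidium iodide. Red PI fluorescence marks membrane disruption; green fluorescence comes from the compound. Phenylarsine oxide was the positive control.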

Staphylococcus aureus [21] = assay: Disruption of cell membrane in methicillin-resistant Staphylococcus aureus ATCC BAA-44 incubated under dark condition by scanning electron microscopic method; assay type: organism-based
Klebsiella pneumoniae [22] = assay: Bactericidal activity against carbapenem-resistant Klebsiella pneumoniae ATCC BAA-2146 at 5 uM in presence of light and polymyxin E; assay type: functional, organism-based
Staphylococcus aureus [23] = assay: Bactericidal activity against methicillin-resistant Staphylococcus aureus ATCC BAA-44 at 1 uM irradiated with white light through mask for 2 mins and measured after overnight incubation; assay type: functional, organism-based
Procedure, shortened: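 MRSA ATCC BAA-44 cells were pre-treated with compound at 1 μM and spread over an agar plate. The plate was irradiated with white light through a mask for 2 min, incubated overnight at 37 °C and photographed to show where colonies grew.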

Acinetobacter baumannii [24] = assay: Bactericidal activity against Acinetobacter baumannii ATCC BAA1797 at 5 uM in presence of light and polymyxin E relative to control; assay type: functional
Escherichia coli [25] = assay: Bactericidal activity against Escherichia coli ATCC 25922 at 5 uM in presence of light; assay type: functional, organism-based
Acinetobacter baumannii [26] = assay: Bactericidal activity against Acinetobacter baumannii ATCC BAA1797 at 1.25 ug/ml in presence of light; assay type: functional, organism-based
Staphylococcus aureus [27] = assay: Bactericidal activity against methicillin-resistant Staphylococcus aureus ATCC BAA-44 incubated under dark condition and measured after overnight incubation by drip-streak plate method; assay type: ADME, organism-based; settings: in vitro; procedure, shortened: as §1
Staphylococcus aureus [28] = assay: Bactericidal activity against Staphylococcus aureus ATCC 29213 at 1 uM incubated under dark condition; assay type: ADME, organism-based
Staphylococcus aureus [29] = assay: Disruption of cell membrane in methicillin-resistant Staphylococcus aureus ATCC BAA-44 at 10 uM incubated under dark condition by propidium iodide staining-based assay; assay type: organism-based; procedure, shortened: as §3
Escherichia coli [30] = assay: Bactericidal activity against Escherichia coli ATCC 25922 at 5 uM in presence of light and polymyxin E relative to control; assay type: functional
Acinetobacter baumannii [31] = assay: Bactericidal activity against Acinetobacter baumannii ATCC BAA1797 at 5 uM incubated under dark condition; assay type: ADME, organism-based
Pseudomonas aeruginosa [32] = assay: Bactericidal activity against Pseudomonas aeruginosa ATCC BAA-2114 at 5 uM in presence of light and polymyxin E; assay type: functional, organism-based
Staphylococcus aureus [33] = assay: Disruption of cell membrane in methicillin-resistant Staphylococcus aureus ATCC BAA-44 in presence of light by scanning electron microscopic method; assay type: functional, organism-based
Staphylococcus aureus [34] = assay: Bactericidal activity against methicillin-resistant Staphylococcus aureus ATCC BAA1717 at 1 uM in presence of light; assay type: functional, organism-based
Streptococcus mutans [35] = assay: Bactericidal activity against Streptococcus mutans Ward's 85W 2357 at 1 uM in presence of light; assay type: functional, organism-based
Enterococcus faecalis [36] = assay: Bactericidal activity against Enterococcus faecalis ATCC 51299 at 1 uM incubated under dark condition; assay type: ADME, organism-based; procedure, shortened: as §2
Staphylococcus aureus [37] = assay: Bactericidal activity against methicillin-resistant Staphylococcus aureus ATCC BAA-44 at 0.1 uM irradiated with white light for 2 mins and measured after overnight incubation by drip-streak plate method relative to control; assay type: functional; procedure, shortened: as §1
Klebsiella pneumoniae [38] = assay: Bactericidal activity against carbapenem-resistant Klebsiella pneumoniae ATCC BAA-2146 at 5 uM incubated under dark condition; assay type: ADME, organism-based
Staphylococcus aureus [39] = assay: Bactericidal activity against Staphylococcus aureus ATCC 29213 at 1 uM in presence of light; assay type: functional, organism-based
Klebsiella pneumoniae [40] = assay: Bactericidal activity against carbapenem-resistant Klebsiella pneumoniae ATCC BAA-2146 at 5 uM in presence of light; assay type: functional, organism-based
Klebsiella pneumoniae [41] = assay: Bactericidal activity against carbapenem-resistant Klebsiella pneumoniae ATCC BAA-2146 at 2 ug/ml incubated under dark condition; assay type: ADME, organism-based
Acinetobacter baumannii [42] = assay: Bactericidal activity against Acinetobacter baumannii ATCC BAA1797 at 1.25 ug/ml incubated under dark condition; assay type: ADME, organism-based
Pseudomonas aeruginosa [43] = assay: Bactericidal activity against Pseudomonas aeruginosa ATCC BAA-2114 at 2 ug/ml incubated under dark condition; assay type: ADME, organism-based
Escherichia coli [44] = assay: Bactericidal activity against Escherichia coli ATCC 25922 at 2 ug/ml incubated under dark condition; assay type: ADME, organism-based

Clc1ccccc1/C=C/c1[nH]c2ccccc2c1/C=C/c1ccccc1Cl
Activity (Staphylococcus aureus [1]): Active

C(=C\c1[nH]c2ccccc2c1/C=C/c1ccccc1)/c1ccccc1
fold change (FC) (Staphylococcus aureus [2]): 5

CN(C)[C@@H]1C(O)=C(C(N)=O)C(=O)[C@@]2(O)C(O)=C3C(=O)c4c(O)cccc4[C@@](C)(O)[C@H]3C[C@@H]12 [TETRACYCLINE]
pIC50 [3]: 4.38

Clc1cccc(/C=C/c2[nH]c3ccccc3c2/C=C/c2cccc(Cl)c2)c1
Activity (Staphylococcus aureus [1]): inactive

CCn1cc(C(=O)O)c(=O)c2cc(F)c(N3CCNCC3)cc21 [NORFLOXACIN]
pIC50 [3]: 4.86

COc1ccc(/C=C/c2[nH]c3ccccc3c2/C=C/c2ccc(OC)cc2)cc1
Activity (Staphylococcus aureus [1]): inactive

O=C1OC2(c3cc(I)c(O)c(I)c3Oc3c2cc(I)c(O)c3I)c2c(Cl)c(Cl)c(Cl)c(Cl)c21
Activity [4]: Active

Clc1ccc(/C=C/c2[nH]c3ccccc3c2/C=C/c2ccc(Cl)cc2)cc1
Activity (Enterococcus faecalis [5]): Active | Activity (Klebsiella pneumoniae [6]): inactive | Activity (Klebsiella pneumoniae [7]): Toxic | Activity (Streptococcus mutans [8]): Non-Toxic | Activity (Staphylococcus aureus [9]): Dose-dependent effect | Activity (Pseudomonas aeruginosa [10]): Non-Toxic | Activity [11]: Dose-dependent effect | Activity (Streptococcus pyogenes [12]): Non-Toxic | Activity (Acinetobacter baumannii [13]): inactive | Activity (Escherichia coli [14]): Non-Toxic | Activity (Escherichia coli [15]): inactive | Activity (Pseudomonas aeruginosa [16]): inactive | Activity (Escherichia coli [17]): Toxic | Activity (Pseudomonas aeruginosa [18]): inactive | Activity (Streptococcus pyogenes [19]): Active | Activity (Staphylococcus aureus [20]): Active | Activity (Staphylococcus aureus [21]): Non-Toxic | pIC50 [3]: 4.33 | Activity (Klebsiella pneumoniae [22]): Active | Activity (Staphylococcus aureus [23]): Active | Activity (Acinetobacter baumannii [24]): 7 deltalog10CFU/ml | Activity (Escherichia coli [25]): inactive | Activity (Acinetobacter baumannii [26]): inactive | Activity (Staphylococcus aureus [27]): Dose-dependent effect | Activity (Staphylococcus aureus [28]): Non-Toxic | Activity (Staphylococcus aureus [29]): Non-Toxic | Activity (Escherichia coli [30]): 7 deltalog10CFU/ml | Activity (Acinetobacter baumannii [31]): Non-Toxic | Activity (Pseudomonas aeruginosa [32]): Active | Activity (Staphylococcus aureus [33]): Active | Activity (Staphylococcus aureus [34]): Active | Activity (Streptococcus mutans [35]): Active | Activity (Enterococcus faecalis [36]): Non-Toxic | Activity (Staphylococcus aureus [37]): 5 deltalog10CFU/ml | Activity (Klebsiella pneumoniae [38]): Non-Toxic | Activity (Staphylococcus aureus [39]): Active | Activity (Klebsiella pneumoniae [40]): inactive

Fc1ccc(/C=C/c2[nH]c3ccccc3c2/C=C/c2ccc(F)cc2)cc1
Activity (Staphylococcus aureus [1]): inactive

COLISTIN
Activity (Klebsiella pneumoniae [41]): Non-Toxic | Activity (Acinetobacter baumannii [42]): Non-Toxic | Activity (Pseudomonas aeruginosa [43]): Non-Toxic | Activity (Escherichia coli [44]): Non-Toxic
